The list is not random: actives were taken first. Their share in the collection is about 3.9%.
CHRM1 agonist: agonists of human M1 muscarinic receptor; P11229; CHO-K1 hM1, Fluo-8 calcium fluorescence, agonist mode; 0% DMSO, 100% acetylcholine EC100; activation, % at 3 µM; actives 0.33% (n = 360,000);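 active means activation above the run's mean compound activation plus 3 SD, cut at about 16% in these data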;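 further: peak over basal fluorescence ratio within a 140 s kinetic read after compound addition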
TAAR1 agonist: agonists of human TAAR1; Q96RJ0; CHO RD-HGA16 TAAR1, Fluo-8 calcium fluorescence; vehicle wells 0%, saturating PEA agonist 100%; activation, % at 3 µM; actives 0.99% (n = 360,000);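 active means activation above the mean activation of all test compounds in the run plus 3 SD, cut at about 38% in these data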
Target sequence (Q96RJ0 whole entry, looked up): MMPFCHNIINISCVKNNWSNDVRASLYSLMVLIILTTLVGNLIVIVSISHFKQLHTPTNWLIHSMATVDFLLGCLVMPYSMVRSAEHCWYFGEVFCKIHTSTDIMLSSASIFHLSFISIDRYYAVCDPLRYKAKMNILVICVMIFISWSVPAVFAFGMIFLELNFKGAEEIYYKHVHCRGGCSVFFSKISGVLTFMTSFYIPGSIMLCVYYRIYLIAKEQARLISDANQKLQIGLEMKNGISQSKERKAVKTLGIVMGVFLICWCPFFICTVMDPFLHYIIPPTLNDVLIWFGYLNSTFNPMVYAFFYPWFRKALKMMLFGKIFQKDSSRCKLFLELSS
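System: CHO-derived RD-HGA16 cells with stable Gα16 and human TAAR1 / Times: 17-24 h plating, Fluo-8 75 min 37 °C, 30 min RT / Technique: calcium-sensitive Fluo-8 signal, excitation 470-495, emission 515-575 nm / Measure: % activation relative to PEA EC100 response / Benchmarks: DMSO and PEA EC100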
M1 antag: human CHRM1 antagonism; inhibition, % at 3 µM; CHO-K1 hM1, Fluo-8 calcium fluorescence, ACh EC80 antagonist; AID 588852; P11229; actives 1.3% (n = 360,000);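 active means percent inhibition above its own plate's cutoff, namely the mean of that plate's compound wells plus 3 SD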;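 further: peak over basal fluorescence ratio during 140 s after agonist addition; 0% = ACh EC80 plus DMSO and 100% = DMSO alone without agonist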
TAAR1 antagonist: human TAAR1 antagonism | AID 624466 | actives 1.5% (n = 360,000) | Q96RJ0 | inhibition, % at 3 µM | CHO RD-HGA16 TAAR1, Fluo-8 calcium fluorescence, antagonist;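 active means inhibition above a per-plate cutoff, the mean inhibition of test compounds on that plate plus 3 SD, cut at about 49% in these data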;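 further: 0% = DMSO plus EC80 beta-PEA response and 100% = DMSO alone without agonist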
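Test system: hTAAR1-expressing CHO RD-HGA16 cells, Gα16-coupled; Probe or stimulus: EC80 β-phenethylamine stimulus; Compound dosing: single nominal final test compound concentration of 3 µM; Timing: 140 s kinetic read after compound, 140 s after agonist; Signal: Fluo-8 calcium-sensitive fluorescence; Measure: % inhibition of agonist calcium response; Controls: DMSO and EC80 PEA controls.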
CHRM1 PAM: potentiates human M1 receptor response to acetylcholine. actives 0.088% (n = 360,000). activation, % at 3 µM. P11229. AID 588819. CHO-K1 hM1, Fluo-8 calcium fluorescence, ACh EC20; 0% = ACh EC20, 100% = maximal ACh; in the data active means activation above about 19%, passing the limit was not always enough
HTR2A ag: mouse HTR2A agonism via beta-arrestin recruitment | P35363 | CHO-K1 mHTR2A beta-arrestin complementation, luminescence; percent of 30 µM serotonin response | activation, % at 7.6 µM | actives 0.66% (n = 360,000);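 active means activation above a run cutoff, the mean activation of all tested compounds plus 3 SD, cut at about 14% in these data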;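 further: 0% = plate median of compound wells and 100% = 30 µM serotonin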
TAAR1 ag confirm: confirmation of human TAAR1 agonists. CHO RD-HGA16 TAAR1, Fluo-8 calcium fluorescence; scaled: DMSO 0%, maximal phenethylamine 100%. activation, % at 3 µM. AID 651783. shares compounds with TAAR1 agonist. actives 82% (n = 2,400);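 active means activation above a cutoff set at the run's mean compound activation plus 3 SD, cut at about 39% in these data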
Ga16 ag counter: nonselective agonist in parental cells, TAAR1 agonist counter-screen | shares compounds with TAAR1 agonist | CHO-Ga16 parental, Fluo-8 calcium fluorescence; normalized to maximal ATP response, DMSO zero | activation, % at 3 µM | actives 50% (n = 2,400) | AID 651787;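 active means activation above the run cutoff, the mean activation over all tested wells plus 3 SD, cut at about 12% in these data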;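 further: 0% = DMSO wells and 100% = maximal ATP response on the peak over basal ratio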
TAAR1 desens: TAAR1 response desensitization, agonist counter-screen. shares compounds with TAAR1 agonist. CHO RD-HGA16 hTAAR1, Fluo-8 calcium, beta-PEA response inhibition. inhibition, % at 3 µM. actives 46% (n = 2,400);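 active means inhibition above the run cutoff, the mean inhibition of all test compounds plus 3 SD, cut at about 49% in these data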;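 further: beta-PEA stimulus applied at its EC80; loss of beta-PEA calcium signal after compound pretreatment read as receptor desensitization; 0% = DMSO with beta-PEA at EC80 and 100% = DMSO alone without agonist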
Ga16 nonsel ant: nonselective Ga16 antagonist in TAAR1 agonist counter-screen | shares compounds with TAAR1 agonist | CHO-Ga16 ATP-induced calcium, Fluo-8 fluorescence | actives 39% (n = 2,400) | inhibition, % at 3 µM;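 active means inhibition above the plate's mean compound inhibition plus 3 SD, computed per plate, cut at about 22% in these data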;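 further: 0% = EC80 ATP with DMSO and 100% = DMSO wells without ATP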
* = called active by the depositor.

For Cc1[nH]n(-c2ccccc2)c(=O)c1C=NCCc1ccccc1 the results were CHRM1 agonist -10.4, TAAR1 agonist 59.1*, M1 antag -2.2, TAAR1 antagonist 45.0, CHRM1 PAM 10.1, HTR2A ag -0.9, TAAR1 ag confirm 90.9*, Ga16 ag counter 0.3, TAAR1 desens 41.2 and Ga16 nonsel ant 2.2.
O=S1(=O)N=C(N2CCc3ccccc3C2)c2ccccc21 was read as CHRM1 agonist -5.0, TAAR1 agonist 63.1*, M1 antag 36.4*, TAAR1 antagonist 3.3, CHRM1 PAM -16.2, HTR2A ag -4.1, TAAR1 ag confirm 60.7*, Ga16 ag counter 3.5, TAAR1 desens 8.7 and Ga16 nonsel ant 7.8.
Screening C=CCN=C1NC(CCc2ccccc2)C(C(=O)OC)=C(C)N1C (stereo not drawn) returned TAAR1 agonist 0.9 and TAAR1 antagonist -11.7.
For CCCNC(=O)C1(C)CCN(C(=O)c2ccc3snnc3c2)C1 (stereo not drawn) the results were CHRM1 agonist -2.5, TAAR1 agonist -0.7, M1 antag -3.6, TAAR1 antagonist 19.3, CHRM1 PAM 8.2 and HTR2A ag 3.3.
Screening N=C1/C(=C\c2coc3ccccc3c2=O)C(=O)N=C2SC(c3ccncc3)=NN12 returned CHRM1 agonist 51.2*, TAAR1 agonist 174.5*, M1 antag 58.4*, TAAR1 antagonist 104.2*, CHRM1 PAM -21.4, HTR2A ag 1.2, TAAR1 ag confirm 80.8*, Ga16 ag counter 87.0*, TAAR1 desens 87.9* and Ga16 nonsel ant 77.7*.
O=C(Nc1ccc(F)cc1)c1ccc(CSc2ccccc2)o1 was read as CHRM1 agonist -9.6, TAAR1 agonist 6.0, M1 antag -5.9, TAAR1 antagonist 13.0, CHRM1 PAM -6.1 and HTR2A ag -2.7.
Screening COc1cccc(N2CCN(S(=O)(=O)c3ccc(-c4coc(C)n4)cc3)CC2)c1 returned CHRM1 agonist -0.1, TAAR1 agonist 1.6, M1 antag -3.0, TAAR1 antagonist 17.7, CHRM1 PAM -2.4 and HTR2A ag 4.9.
Screening Cc1ccc(NS(=O)(=O)c2ccc(C(=O)NCc3ccncc3)cc2)cc1 returned CHRM1 agonist 17.9*, TAAR1 agonist 69.2*, M1 antag 2.0, TAAR1 antagonist 32.5, CHRM1 PAM 4.9, HTR2A ag 1.3, TAAR1 ag confirm 60.6*, Ga16 ag counter 25.3*, TAAR1 desens 45.9 and Ga16 nonsel ant 31.9*.
`Cc1cc(C(=O)CN2C(=O)C(=O)N(C3CCCC3)C2=O)c(C)n1CCc1ccc(F)cc1` gave CHRM1 agonist -3.9, TAAR1 agonist 72.1*, M1 antag 5.1, TAAR1 antagonist 13.3, CHRM1 PAM -3.2, HTR2A ag -5.8, TAAR1 ag confirm 82.0*, Ga16 ag counter 2.2, TAAR1 desens 53.8* and Ga16 nonsel ant 15.4.
`CC(C)C(N)c1csc(Nc2ccc(C(=O)c3ccccc3)cc2)n1` (stereo not drawn) gave CHRM1 agonist -1.2, TAAR1 agonist 47.6*, M1 antag -2.6, TAAR1 antagonist -4.2, CHRM1 PAM 1.6, HTR2A ag 2.7, TAAR1 ag confirm 61.5*, Ga16 ag counter 14.4*, TAAR1 desens 19.8 and Ga16 nonsel ant 24.6*.
For Cc1onc(-c2ccccc2)c1C(=O)NNC(=S)NC(=O)/C=C/c1ccccc1 the results were CHRM1 agonist 40.4*, TAAR1 agonist 136.4*, M1 antag 4.6, TAAR1 antagonist 54.9*, CHRM1 PAM -10.3, HTR2A ag -2.4, TAAR1 ag confirm 148.6*, Ga16 ag counter 125.8*, TAAR1 desens 89.8* and Ga16 nonsel ant 61.0*.
O=C(N/N=C/c1coc2ccccc2c1=O)c1cc(Br)c(O)c(Br)c1 was read as CHRM1 agonist -1.0, TAAR1 agonist -0.2, M1 antag -5.4, TAAR1 antagonist -15.3, CHRM1 PAM 2.5 and HTR2A ag -6.0.
Cc1ccc2c(c1)C(c1ccccc1)N(C(=O)c1ccc3c(c1)OCO3)CC(=O)N2 (stereo not drawn) was read as CHRM1 agonist -1.6, TAAR1 agonist 4.9, M1 antag -1.0, TAAR1 antagonist 4.2, CHRM1 PAM 2.5 and HTR2A ag 4.1.
`CN1CCN(CCOc2ccc(Cc3ccccc3)cc2)CC1` gave CHRM1 agonist -8.4, TAAR1 agonist 4.9, M1 antag -18.1, TAAR1 antagonist -6.3, CHRM1 PAM 10.4 and HTR2A ag -3.4.
Screening Cc1ccsc1C(=O)N(C)C1CCS(=O)(=O)C1 (stereo not drawn) returned CHRM1 agonist -0.8, TAAR1 agonist 0.7, M1 antag 1.4, TAAR1 antagonist -15.9, CHRM1 PAM 2.4 and HTR2A ag -2.5.
`CC(NCCN(C)C)C(=O)C12CC3CC(CC(C3)C1)C2` (stereo not drawn) gave CHRM1 agonist -6.4, TAAR1 agonist 0.1, M1 antag -14.1, TAAR1 antagonist -7.6, CHRM1 PAM 5.6 and HTR2A ag -1.9.
Screening CCC1=NN2C(=N)/C(=C/c3cc(C)n(Cc4ccccc4)c3C)C(=O)N=C2S1 returned CHRM1 agonist 19.9*, TAAR1 agonist 104.0*, M1 antag -3.3, TAAR1 antagonist 90.8*, CHRM1 PAM -18.6, HTR2A ag -1.1, TAAR1 ag confirm 104.4*, Ga16 ag counter 71.8*, TAAR1 desens 94.6* and Ga16 nonsel ant 76.9*.
For CCOC(=O)C1=C(COC(=O)C2CC(=O)N(c3ccccc3F)C2)NC(=O)NC1C (stereo not drawn) the results were CHRM1 agonist -0.9, TAAR1 agonist -0.2, M1 antag -2.3, TAAR1 antagonist -1.4, CHRM1 PAM 6.0 and HTR2A ag 2.1.
Screening CCC(C)COC(c1ccccc1)(c1ccccc1)C(Oc1nc(C)cc(C)n1)C(=O)O (stereo not drawn) returned CHRM1 agonist -5.1, TAAR1 agonist 80.5*, M1 antag -19.1, TAAR1 antagonist 8.2, CHRM1 PAM 16.6, HTR2A ag 4.8, TAAR1 ag confirm 128.3*, Ga16 ag counter 85.5*, TAAR1 desens 14.1 and Ga16 nonsel ant 8.5.

Screens: PubChem, The Scripps Research Institute Molecular Screening Center
